SKN-1 inh: suppressors of acrylamide-induced Pgst-4::GFP reporter in worms, primary screen, SKN-1 inhibitor project, whole organism, uHTS, GFP/RFP fluorescence ratio, strain VP596; inhibition, % at 21.8 µM; C. elegans VP596 Pgst-4::GFP/RFP ratio, 24 h; hit rate 0.49% among 360,000;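 active = interference check ratio from 0.5 to 1.5 plus GFP to RFP signal ratio inhibition reaching or exceeding a fixed threshold, cut at about 30% in these data, passing the limit was not always enough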
TLR9-MyD88 inh: inhibitors of TLR9-MyD88 association in cells, primary screen, cell-based, CHO, BLA complementation, fluorescence; inhibition, % at 4.98 µM; Toll-like receptor 9 (Homo sapiens) + Myeloid differentiation primary response protein …; CCF4 FRET ratio; hit rate 0.21% among 340,000; AID 504734, 2011;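 active = inhibition above the mean over all tested compounds plus 3 SD, cut at about 21% in these data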;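 note: 0% = DMSO only wells and 100% = clavulanate BLA inhibitor control wells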
TLR4-MyD88 BLA: inhibitors of TLR4-MyD88 association in cells, primary screen, cell-based, HeLa CL3-4, BLA complementation, FRET ratio. hit rate 0.18% among 200,000. inhibition, % at 8.4 µM. Toll-like receptor 4 (Homo sapiens) + Myeloid differentiation primary response protein …. HeLa CL3-4 TLR4/MyD88 BLA complementation; in the data active = inhibition above about 25%;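 note: 0% = vehicle and 100% = reference inhibitor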
Target sequence (O00206 whole entry, looked up): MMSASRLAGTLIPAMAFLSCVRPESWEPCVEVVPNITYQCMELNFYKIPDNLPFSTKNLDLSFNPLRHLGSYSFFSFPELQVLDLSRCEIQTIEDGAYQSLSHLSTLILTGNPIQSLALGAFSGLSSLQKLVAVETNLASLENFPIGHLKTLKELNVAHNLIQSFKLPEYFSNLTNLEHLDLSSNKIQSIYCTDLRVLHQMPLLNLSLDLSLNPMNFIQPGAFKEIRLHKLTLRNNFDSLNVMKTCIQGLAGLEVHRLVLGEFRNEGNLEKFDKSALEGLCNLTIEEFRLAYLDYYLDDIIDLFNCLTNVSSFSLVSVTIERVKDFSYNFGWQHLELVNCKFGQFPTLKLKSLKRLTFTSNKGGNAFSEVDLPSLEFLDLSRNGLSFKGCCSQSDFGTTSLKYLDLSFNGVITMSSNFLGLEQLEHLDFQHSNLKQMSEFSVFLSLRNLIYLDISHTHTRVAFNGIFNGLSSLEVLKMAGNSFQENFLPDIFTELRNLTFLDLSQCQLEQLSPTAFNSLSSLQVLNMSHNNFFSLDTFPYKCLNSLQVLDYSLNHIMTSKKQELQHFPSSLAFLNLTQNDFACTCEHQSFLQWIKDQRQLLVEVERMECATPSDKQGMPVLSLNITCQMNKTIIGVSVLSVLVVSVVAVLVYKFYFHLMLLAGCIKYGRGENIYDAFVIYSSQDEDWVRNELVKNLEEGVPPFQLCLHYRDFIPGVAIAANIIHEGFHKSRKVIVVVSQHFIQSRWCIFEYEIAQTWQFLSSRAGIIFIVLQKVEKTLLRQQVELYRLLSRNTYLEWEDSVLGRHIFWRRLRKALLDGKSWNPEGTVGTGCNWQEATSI
Target sequence (Q99836 whole entry, looked up): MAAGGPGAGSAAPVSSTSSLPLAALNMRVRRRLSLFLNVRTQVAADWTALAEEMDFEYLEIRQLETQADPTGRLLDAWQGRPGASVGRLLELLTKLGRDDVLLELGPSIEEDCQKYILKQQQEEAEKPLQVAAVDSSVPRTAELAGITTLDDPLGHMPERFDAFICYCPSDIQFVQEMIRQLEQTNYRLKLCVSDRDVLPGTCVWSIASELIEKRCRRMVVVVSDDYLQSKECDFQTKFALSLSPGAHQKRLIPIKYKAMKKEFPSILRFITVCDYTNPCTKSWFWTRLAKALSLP
MT1-MMP act inh: blockers of MT1-MMP proenzyme processing, primary screen, HT1080 RFP-PRO-GFP cells, GFP/RFP fluorescence; Matrix metalloproteinase-14 (Homo sapiens), P50281; GFP/RFP ratio fluorescence, overnight; percent of plate control window, DMSO zero; GFP/RFP ratio change, % at 20 µM; hit rate 0.061% among 360,000; AID 651647, 2012;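 active = GFP/RFP ratio change of at least 30% with cell ATP level not reduced by more than half and red fluorescence within 50% of control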
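Material: RFP-PRO-GFP reporter HT1080 cells. Dosing: single-point 20 µM compound, 1% DMSO. Controls: DMSO and RFP-L50D-GFP cell wells. Timing: cells overnight before dosing, compound overnight, 37 °C, 5% CO2. Measure: GFP/RFP fluorescence ratio.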
NOD2-RIPK2 inh: NOD2-RIPK2 binding disruptors in cells, primary screen, fluorescence, CHO cells, BLA complementation; CCF4 ratio; inhibition, % at 4.98 µM; hit rate 0.38% among 360,000; AID 624267, 2012; in the data active = inhibition above about 21%;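 note: 0% = vehicle only and 100% = reference blocker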
TLR9-MyD88 cf: TLR9-MyD88 association inhibitors, retest, confirmation, cell-based, CHO, BLA complementation, fluorescence, triplicate; shares compounds with TLR9-MyD88 inh; CCF4 FRET ratio; inhibition, % at 4.98 µM; hit rate 51% among 680; AID 540250, 2011;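 active = mean inhibition across three repeats above about 21% taken from the earlier screen, limit read from the data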;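 note: blue over green emission ratio reports constitutive TLR9 MyD88 association via BLA complementation; 0% = DMSO vehicle wells and 100% = clavulanate BLA inhibitor wells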
BLA counter-1: beta-lactamase reporter inhibitors in CHO cells, artefact control for TLR9-MyD88 binding inhibitor project, cell-based, fluorescence; shares compounds with TLR9-MyD88 inh; CHO-BLA cells, CCF4 FRET ratio, BLA reporter; inhibition, % at 4.98 µM; hit rate 7% among 680; AID 540251, 2011;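 active = mean inhibition above a 50% cutoff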;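 note: counterscreen of TLR9-MyD88 hits on CMV-driven BLA in CHO-K1 cells; 0% = DMSO alone and 100% = clavulanate blocking BLA; higher means less blue over green ratio so more BLA blockade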
TLR9 CHO cytotox: CHO cell viability loss – luminescence, single concentration, cytotoxicity control for TLR9-MyD88 binding inhibitor project; hit rate 39% among 680; TLR9-MyD88 CHO cells cytotoxicity; shares compounds with TLR9-MyD88 inh; inhibition, % at 4.98 µM; in the data active = inhibition above about 11%
NOD2-RIPK2 conf: NOD2-RIPK2 binding disruptors, retest, confirmation, fluorescence, CHO cells, BLA complementation, triplicate. inhibition, % at 4.98 µM. hit rate 70% among 1,200. CCF4 FRET. shares compounds with NOD2-RIPK2 inh;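 active = mean inhibition across replicates above a set limit taken from the earlier primary screen, cut at about 21% in these data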;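 note: 0% = DMSO-only wells and the high end = clavulanate BLA-blocked wells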
BLA counter-2: counter-screen for NOD2-RIPK2 interaction inhibitors: BLA reporter; CHO BLA reporter, CCF4 FRET ratio, counterscreen; inhibition, % at 4.98 µM; shares compounds with NOD2-RIPK2 inh; hit rate 57% among 1,200; AID 624371;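 active = mean inhibition above the low-control mean inhibition plus three low-control SD, cut at about 11% in these data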;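 note: 0% = DMSO only wells and 100% = clavulanate high control wells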
Starred values were filed as active, the others as inactive; nt = no result given; ! = repeats disagree. An excerpt weighted towards active compounds, which were near 0.99% of everything screened.

SMILES	SKN-1 inh	TLR9-MyD88 inh	TLR4-MyD88 BLA	MT1-MMP act inh	NOD2-RIPK2 inh	TLR9-MyD88 cf	BLA counter-1	TLR9 CHO cytotox	NOD2-RIPK2 conf	BLA counter-2
COCCn1c2nc(=O)n(-c3ccccc3)c(=O)c-2nc2ccccc21	-99.4	23.0*	nt	-103.8	35.9*	10.3	14.4	2.5	32.0*	31.6*
CCOC(=O)n1c(=O)n(Cc2c(Cl)cccc2Cl)c2ccccc21	-2.6	23.6*	8.6	4.7	22.9*	9.0	12.2	-0.2	28.9*	27.4*
CC(=O)OCCN(C)c1cc(SC(C)C)c2nonc2c1[N+](=O)[O-]	-2.5	-3.9	-0.3	1.3	-2.5	nt	nt	nt	nt	nt
Cc1ccccc1-n1sc2cc(F)ccc2c1=O	0.0	36.0*	0.4	1.2	33.7*	21.3*	3.4	100.4*	47.0*	18.7*
CCC/C(C#Cc1ccc(N(C)C)cc1)=C1/c2ccccc2C(=O)N1c1ccccc1	4.2	28.7*	nt	-127.6	40.3*	55.9*	56.5*	2.8	49.2*	60.3*
O=C1N/C(=C/c2cccn2-c2ccc(F)cc2)C(=O)N1Cc1ccccc1	6.0	61.5*	10.0	-10.3	74.6*	51.1*	52.2*	10.0	84.9*	88.9*
CCOc1ccccc1CNC(=O)c1ccc(Sc2ccc(Cl)cc2)c(NC(C)=O)c1	-3.6	-7.8	-5.0	-1.5	-6.0	nt	nt	nt	nt	nt
O=C(Cn1sc2ccccc2c1=O)Nc1ccc(Br)cc1	-4.1	30.9*	nt	0.1	28.0*	17.4	-0.3	80.6*	34.5*	5.6
CC(C(=O)O)N1C(=O)C2C3c4ccccc4C(c4ccccc43)[C@@H]2C1=O (stereo partly drawn)	-9.0	1.9	nt	0.5	-5.9	nt	nt	nt	nt	nt
CCn1nc(C)cc1-c1nnc(Sc2ncc([N+](=O)[O-])s2)n1C	0.1	28.7*	nt	3.3	78.2*	42.1*	-1.1	100.5*	85.1*	19.1*
Cc1cccc(OCc2nnc(SCC(=O)Nc3ncc(C)s3)o2)c1	-12.0	4.5	14.0	1.3	12.0	nt	nt	nt	nt	nt
O=C(CCNS(=O)(=O)c1ccc(F)cc1)N1CCN(c2ncccn2)CC1	16.6	-5.2	nt	2.3	-7.2	nt	nt	nt	nt	nt
CCCCNc1c(-c2ccc(OC)c(SC3CCCCC3)c2)nc2cnccn12	5.8	20.8*	nt	-27.2	40.5*	16.1	20.3	2.6	29.0*	42.2*
O=c1c2cc(F)ccc2sn1-c1ccccc1	21.4	39.9*	nt	3.2	48.4*	35.9*	-2.2	97.1*	50.2*	12.1*
CCOc1ccc(S(=O)(=O)NC(C)C(=O)NCc2cccnc2)cc1 (stereo not drawn)	-2.0	7.2	nt	-2.6	5.5	nt	nt	nt	nt	nt
COc1ccccc1CCNC(=O)C1CCN(c2nnc(C)c3c(C)n(-c4ccc(C)cc4)nc23)CC1	18.9	2.1	nt	-7.4	5.2	nt	nt	nt	nt	nt
COc1ccc(C2C=C(c3ccccc3)Nc3ncnn32)cc1 (stereo not drawn)	6.4	38.7*	14.0	-8.6	46.0*	4.2	7.9	-0.9	-2.8	-4.3
COc1cc(/C=C/C(O)=C/C(=O)/C=C/c2ccc(O)cc2)ccc1O	10.9	34.2*	nt	-24.1	49.2*	25.4*	22.0	-1.2	57.2*	56.5*
CCOc1ccc(C2C=C(c3ccc(C)cc3)Nc3nnnn32)cc1 (stereo not drawn)	-26.4	61.7*	3.2	-199.8	45.0*	-1.1	-3.4	1.6	-4.3	-0.3
CN(C)CCNC(=O)c1sc2nc(-c3ccccc3)cc(C(F)(F)F)c2c1N	20.0	10.5	nt	-31.7	17.0	nt	nt	nt	nt	nt
COc1ccc2nc(C)cc(N/N=C/c3ccc(F)cc3)c2c1	16.7	23.1*	nt	-23.7	49.4*	26.3*	38.4	18.6*	67.4*	68.5*
CCN(CC)c1ccc2c(Cl)c(Br)c(=O)oc2c1	-27.0	91.7*	91.2*	-167.3	95.4*	89.3*	90.5*	52.2*	100.1*	95.7*
Oc1[nH]c2ccccc2c1N=Nc1ccccn1	5.7	-4.1	nt	2.4	-10.4	nt	nt	nt	nt	nt
CCOc1cc(/C=C2\C(=O)N(c3cccc(C(F)(F)F)c3)C(=O)c3ccccc32)ccc1O	3.8	10.6	13.9	-5.3	-3.1	nt	nt	nt	nt	nt
O=C(COc1ccccc1)NNc1c2ccccc2nc2ccccc12	5.1	-0.5	8.3	18.8	-9.1	nt	nt	nt	nt	nt
SMILES	SKN-1 inh	TLR9-MyD88 inh	TLR4-MyD88 BLA	MT1-MMP act inh	NOD2-RIPK2 inh	TLR9-MyD88 cf	BLA counter-1	TLR9 CHO cytotox	NOD2-RIPK2 conf	BLA counter-2
CC(=O)Nc1ccc2c(=O)n(-c3ccccc3)sc2c1	3.2	27.7*	nt	1.1	31.2*	25.0*	2.8	92.2*	39.7*	10.6*
CC1=C/C(=N\OS(=O)(=O)c2ccccc2)C(C)=CC1=O	-2.9	11.8	-0.8	-23.4	53.6*	nt	nt	nt	51.1*	13.5*
CN(C)CCCN(C(=O)CCOc1ccccc1)c1nc2c(F)cccc2s1	1.3	21.8*	18.7	-4.4	48.2*	3.1	2.7	67.5*	27.3*	-0.5
COc1ccc2ccccc2c1/C=N/NC(=O)c1sc(N)c(C#N)c1C	0.0	21.3*	-3.7	4.2	21.6*	7.9	0.4	4.9	2.9	4.5
COc1cc2ccc(=O)oc2c(O[C@@H]2O[C@H](CO)[C@@H](O)[C@H](O)[C@H]2O)c1O	-10.4	39.6*	nt	1.2	45.3*	24.3*!	31.9	-1.5	48.7*	59.2*
CC(C)CNC(=O)c1cccc(NC(=O)CCc2ccccc2)c1	4.9	-0.7	6.5	1.0	-8.3	nt	nt	nt	nt	nt
CCN(c1ccccc1)c1nc2ccsc2c(=O)s1	0.8	-9.9	0.5	-7.4	-3.8	nt	nt	nt	nt	nt
CC(=O)Nc1cccc(C(=O)/C=C/c2ccc(N(C)C)cc2)c1	6.4	44.0*	4.3	-35.1	57.4*	24.1*	27.9	0.2	51.1*	57.9*

Screens deposited in PubChem BioAssay by several laboratories.
